According to paper PMC6023675 (Journal of molecular biology, 2018):

Legend:
[1] = test system: ribosome translating synthetic ORF […]; experiment: Primer extension inhibition; type: biochemical; conditions: 100 μM antibiotic, with or without mupirocin 50 μM, ORF MFKAFKNIIRTRTL
E. coli 70S ribosomes = experiment: Competition binding assay with BODIPY-labeled erythromycin; conditions: ratio of KDapp versus CLM; listed as L-histidyl analogue
Outline: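 E. coli 70S ribosomes (25 nM) preincubated with BODIPY-erythromycin (4 nM) for 30 min at 25°C in 20 mM HEPES-KOH pH 7.5, 50 mM NH₄Cl, 10 mM Mg acetate, 0.05% Tween-20. Test compound was added at 0.1 μM to 1 mM, then incubated 2 h to equilibrium. Fluorescence polarization was read to give apparent KD by competition.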

[2] = test system: cell-free translation of firefly luciferase in E. coli S30 cell extract; type: biochemical; conditions: 30 μM inhibitor
Outline: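 In vitro transcribed firefly luciferase mRNA (100 ng) was translated in E. coli S30 extract at 37°C for 30 min with test compound at 30 μM final. Luciferase activity was read with Steady-Glo substrate. Reactions were run in triplicate; error bars are confidence interval (α = 0.05).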

C=C[C@]1(C)C[C@@H](OC(=O)CS[C@@H]2C[C@H]3CC[C@@H](C2)N3C)[C@]2(C)[C@H](C)CC[C@]3(CCC(=O)[C@H]32)[C@@H](C)[C@@H]1O [retapamulin (RET), retapamulin]
Site of antibiotic-induced translation arrest (toe-printing) [1]: arrests the ribosome at the start codon

N[C@@H](Cc1c[nH]cn1)C(=O)N[C@H](CO)[C@H](O)c1ccc([N+](=O)[O-])cc1 [His-CAM (1)]
Affinity for the ribosome relative to CLM (fold higher) (E. coli 70S ribosomes): 10 fold

O=C(N[C@H](CO)[C@H](O)c1ccc([N+](=O)[O-])cc1)C(Cl)Cl [CLM, chloramphenicol]
Inhibition of firefly luciferase synthesis (in words) [2]: near-complete inhibition
